From ChEMBL document CHEMBL2150875, “1-Aryl-4-nitro-1H-imidazoles, a new promising series for the treatment of human African trypanosomiasis” (Eur J Med Chem, 2011)
Values after ≈ are worked out from the molar mass of the structure shown. One block for each compound: values may come before it.

Key:
[1] = tested on: Trypanosoma brucei rhodesiense; assay: Antiparasitic activity against Trypanosoma brucei rhodesiense STIB900 bloodstream forms assessed as reduction in cell viability after 70 hrs by alamar blue assay; assay type: functional, organism-based
L6 = assay: Cytotoxicity against in rat L6 cells assessed as reduction in cell viability after 70 hrs by alamar blue assay; assay type: cell-based; conditions: L6, 70 h
How it was run: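 L-6 rat skeletal myoblasts seeded at 4×10^4/mL. 37 °C, 5% CO2, 70 h, then resazurin viability read by fluorescence after 2–4 h. IC50 from sigmoidal inhibition curves.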

Lymphocyte [2] = assay: Genotoxicity in human lymphocytes assessed as micronucleated binucleate cells level at […] incubated for 20 hrs measured post 28 hrs recovery in absence of rat liver S9 fraction (reference value: 0.3%); assay type: toxicity, cell-based
Lymphocyte [3] = assay: Genotoxicity in human lymphocytes assessed as micronucleated binucleate cells level at 5 ug/mL incubated for 20 hrs measured post 28 hrs recovery in absence of rat liver S9 fraction (reference value: 0.4%); assay type: toxicity, cell-based
How it was run: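 Cultures were PHA-stimulated pooled female donor whole-blood lymphocytes, grown 48 h at 37 °C before treatment, with cytochalasin-B 6 µg/mL added at treatment. Without S9, exposure was 20 h with 28 h recovery. With rat S9, exposure was 3 h with 45 h recovery. Micronucleated binucleate cells were scored at 1000 per replicate on Giemsa-stained slides.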

[4] = Redox potential of the compound assessed as one electron redox potential by pulse radiolysis method; assay type: physicochemical
Lymphocyte [5] = assay: Genotoxicity in human lymphocytes assessed as micronucleated binucleate cells level at 0.03 ug/mL incubated for 24 hrs measured under no recovery condition in absence of rat liver S9 fraction (reference value: 0.50%); assay type: toxicity, cell-based
[6] = Trypanosoma brucei, STIB900, 70 h, read-out: IC50

- IC50 [1]: Not Active
Compound: O=[N+]([O-])c1cn(-c2ccccc2Cl)cn1

- IC50 [1]: Not Active
Compound: O=[N+]([O-])c1cn(-c2ccccc2Br)cn1

- IC50 [1]: Not Active
Compound: O=[N+]([O-])c1cn(-c2ccc(F)cc2F)cn1

- IC50 [1]: Not Active
Compound: O=[N+]([O-])c1cn(-c2c(F)cccc2F)cn1

- IC50 [1]: Not Active
Compound: O=[N+]([O-])c1cn(-c2ccc(Cl)cc2Cl)cn1

- IC50 [1]: Not Active
Compound: O=[N+]([O-])c1cn(-c2cc(Cl)ccc2Cl)cn1

- IC50 [1]: Not Active
Compound: Cc1ccc(-n2cnc([N+](=O)[O-])c2)c(Br)c1

- IC50 [1]: Not Active
Compound: Cc1ccc(-n2cnc([N+](=O)[O-])c2)c(C)c1

- IC50 [1]: Not Active
Compound: COc1ccc(-n2cnc([N+](=O)[O-])c2)c(OC)c1

- IC50 [1]: Not Active
Compound: COc1ccc(-n2cnc([N+](=O)[O-])c2)cc1OC

- IC50 [1, 6]: 0.94 µM
Compound: O=[N+]([O-])c1cn(-c2ccc3c(c2)OCO3)cn1
- IC50 (L6): > 90 µg/mL

Compound: O=[N+]([O-])c1cc[n+]([O-])c2ccccc12 [4-NITROQUINOLINE-1-OXIDE]
- Activity (Lymphocyte [2]): 4.8%
- Activity (Lymphocyte [3]): 3.5%

- IC50 [1, 6]: 3.8 µM
Compound: NCCCC(N)(C(=O)O)C(F)F (configuration not stated) [EFLORNITHINE]
- IC50 (L6): 12 µg/mL (≈ 65.9 µM)

- IC50 [1, 6]: 2.57 µM
- Activity [4]: -511 mV
Compound: CSc1ccc(OCc2ncc([N+](=O)[O-])n2C)cc1 [FEXINIDAZOLE]
- IC50 (L6): > 90 µg/mL

Compound: Nc1nc(N)nc(Nc2ccc([As]3SCC(CO)S3)cc2)n1 (configuration not stated) [MELARSOPROL]
- IC50 (L6): 1.3 µg/mL

- Activity [4]: -516 mV
Compound: Cc1ncc([N+](=O)[O-])n1CCO [METRONIDAZOLE]

Compound: CC[C@]1(O)C[C@@H]2CN(CCc3c([nH]c4ccccc34)[C@@](C(=O)OC)(c3cc4c(cc3OC)N(C)[C@H]3[C@@](O)(C(=O)OC)[C@H](OC(C)=O)[C@]5(CC)C=CCN6CC[C@]43[C@@H]65)C2)C1 [VINBLASTINE]
- Activity (Lymphocyte [5]): 6.06%
